Consider four compounds from publication PMC8640995 (ACS Chemical Neuroscience, 2021).

Read-outs that look alike come from different tables or passages of the source. Bounds are passed on as bounds.

Series [1] is classed as in vivo, Wistar rats. As to conditions: for area under the curve, brain time–activity curve: 60 min scan; for area under the curve, brain time–activity curve / SUVmax brain: n = 2.
The conditions of series [2]: previously determined using the same method; cited from earlier work.
For series [3] the following is noted: previously reported biodistribution data, 5 and 15 min post-injection; cited from earlier work.
Series [4] has as its target T1, P2Y12R (Rattus norvegicus, UniProt Q9EPX4). Put plainly: in vitro autoradiography on rat brain sections using [18F]3. The class given is binding. Summed up: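 Flash-frozen rat brain sections (10 μm) were prewashed 15 min in 50 mM Tris-HCl pH 7.4 and air-dried. They were then incubated 30 min with 18F tracer (0.1 MBq·mL–1) in 50 mM Tris-HCl/3% BSA pH 7.4, with or without P2Y12R inhibitor at 1 μM. Sections were washed twice for 1 min in cold 5 mM Tris-HCl (4 °C), dipped in ice-cold water and dried, then exposed to a phosphor screen for 10 min. Whole-brain ROI binding was expressed as % of no-inhibitor binding; n = 3.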

The target in series [5] is T1, P2Y12R. The series is classed as in vivo, Wistar rats. Summed up: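 Male Wistar rats (12–15 weeks, 250–350 g) under isoflurane anesthesia; n = 4 per group. Both groups received tariquidar 15 mg/kg iv. The blocking group also received unlabeled test compound 5 mg/kg together with the tariquidar. The 18F tracer (10–25 MBq) was given iv via tail vein, followed immediately by a dynamic PET scan. Whole-brain ROI time–activity curves were expressed as SUV, mean ± standard deviation.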

For another series, the target named is human P2Y12R. To be noted: human P2Y12R-transfected HEK cells; cited from earlier work.
The mark [6] stands for this setting: baseline, after the initial perfusion peak, iv.
Setting [7] is: efflux transporter blocking with tariquidar.

T1 sequence (Q9EPX4 whole entry): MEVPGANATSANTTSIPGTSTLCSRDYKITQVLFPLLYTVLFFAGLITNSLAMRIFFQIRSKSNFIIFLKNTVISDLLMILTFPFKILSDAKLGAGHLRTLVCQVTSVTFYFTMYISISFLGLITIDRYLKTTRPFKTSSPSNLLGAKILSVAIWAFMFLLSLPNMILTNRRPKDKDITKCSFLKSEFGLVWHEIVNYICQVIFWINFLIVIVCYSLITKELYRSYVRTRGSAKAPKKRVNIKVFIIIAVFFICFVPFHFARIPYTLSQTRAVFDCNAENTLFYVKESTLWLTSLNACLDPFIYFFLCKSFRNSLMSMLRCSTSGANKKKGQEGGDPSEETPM

Turning to `CCOC(=O)c1cc(C#N)c(N2CC(N[11C](=O)NS(=O)(=O)c3ccc(Cl)s3)C2)nc1C` [[^11C]1, Ethyl 6-(3-(3-((5-Chlorothiophen-2-yl)sulfonyl)[^11C]ureido)azetidin-1-yl)-5-cyano-2-methylnicotinate], the “area under the curve, brain time–activity curve” value stood at 3.8 ± 0.7 in series [1] (baseline) and 5.2 ± 0.2 in series [1] (setting [7]). In series [1] (setting [6]), this compound displayed an SUVmax brain of 0.1. Further, the “log D7.4” value in series [2] is given as 1.93 ± 0.02. In addition, the “%ID/g in rat brain” value in series [3] is given as less than 0.1 %ID/g.
Take `CCCc1cc2c(N3CCn4c(nnc4C(F)(F)F)C3)nc(OCC[18F])nc2s1` [[^18F]3, 2-(2-[^18F]Fluoroethoxy)-6-propyl-4-(3-(trifluoromethyl)-5,6-dihydro-[1,2,4]triazolo[4,3-a]pyrazin-7(8H)-yl)thieno[2,3-d]pyrimidine]: the “area under the curve, brain time–activity curve” value worked out at 4.4 ± 0.1 in series [1] (baseline) and 27.6 ± 1.1 in series [1] (setting [7]). Also, the results for the SUVmax brain in series [1] (setting [6]) and in series [1] (efflux transporter blocking with tariquidar 15 mg/kg iv) were 0.2 and 1.0, respectively. Further, the “selective and specific binding” value at P2Y12R [4] is “approximately 70%”. Besides, the “area under the curve, whole brain time–activity curve” value stood at 24.1 ± 0.5 on P2Y12R [5] (baseline: tariquidar + tracer, n = 4); 20.6 ± 0.7 on P2Y12R [5] (blocking: tariquidar + unlabeled 3 (5 mg/kg) and tracer, n = 4, p = 0.04).
Broadly, the Ki is a measure of affinity in units of concentration, obtained from inhibition or displacement. `CCc1cc2c(N3CCN(C(=O)c4ccc(-c5ccccc5)cc4)CC3)nc(N3CCNC(=O)C3)nc2s1` [compound 2, 4-(4-(4-([1,1′-Biphenyl]-4-carbonyl)piperazin-1-yl)-6-ethylthieno[2,3-d]pyrimidin-2-yl)piperazin-2-one]: the Ki on human P2Y12R is 9 nM.
For `CCCc1cc2c(N3CCn4c(nnc4C(F)(F)F)C3)nc(OCCF)nc2s1` [compound 3, 2-(2-Fluoroethoxy)-6-propyl-4-(3-(trifluoromethyl)-5,6-dihydro-[1,2,4]triazolo[4,3-a]pyrazin-7(8H)-yl)thieno[2,3-d]pyrimidine], the “efflux transporter substrate behavior” value in series [1] (rats, tariquidar blocking of P-glycoprotein and breast cancer resistance protein) is “strong substrate for efflux transporters”. Moreover, the “blocking efficiency of [18F]3 binding” value on P2Y12R [4] (inhibitor co-incubated at 1 μM, n = 3) was “about 70%”. For the same compound, at human P2Y12R, the Ki is 0.3 nM.
